Test results reported in ChEMBL document CHEMBL4715732, “4-Phenylureido/thioureido-substituted 2,2-dimethylchroman analogs of cromakalim bearing a bulky 'carbamate' moiety at the 6-position as potent inhibitors of glucose-sensitive insulin secretion” (Eur J Med Chem, 2016).

Tests used:
[1] = test system: Aorta; test: Myorelaxant activity in aortic rings isolated from Wistar rat assessed as reduction in KCl-induced contractions measured after 60 mins in presence of 80 mM KCl by force-displacement transducer; assay type: functional, tissue-based; settings: 1 h, in the assay text read “30 mM KCl” for “80 mM KCl”
How it was run: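 Endothelium-free rat aorta rings were contracted with 30 mM or 80 mM K+, with 1 or 10 μM glibenclamide present for some 30 mM series. Agent was applied cumulatively. EC50 is the concentration giving 50% relaxation of the KCl-induced contraction, reported as mean ± SEM (n).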

[2] = Residual glucose-induced insulin secretion in Wistar rat pancreatic islets at 1 uM incubated for 90 mins in presence of 16.7 mM glucose by radioimmunological assay relative to control; settings: Pancreatic islet, 1.5 h
[3] = Residual glucose-induced insulin secretion in Wistar rat pancreatic islets at 10 uM incubated for 90 mins in presence of 16.7 mM glucose by radioimmunological assay relative to control; settings: Pancreatic islet, 1.5 h

EC50 [1] [µM] | SMILES | residual insulin secretion at 1 µM [2] [%] | residual insulin secretion at 10 µM [3] [%]
11 | CC(C)OC(=O)Nc1ccc2c(c1)C(NC(=S)Nc1cccc(Cl)c1)CC(C)(C)O2 (racemic) | 81.5 | 19.3
10.4 | CC(C)OC(=O)Nc1ccc2c(c1)C(NC(=S)Nc1ccc(Cl)cc1)CC(C)(C)O2 (racemic) | 81.2 | 14.9
4.8 | COC(=O)Nc1ccc2c(c1)C(NC(=S)Nc1cccc(C#N)c1)CC(C)(C)O2 (racemic) | 85.1 | 29.3
21.2 | CCOC(=O)Nc1ccc2c(c1)C(NC(=O)Nc1ccc(Cl)cc1)CC(C)(C)O2 (racemic) | 92.1 | 49.9
> 30 | COC(=O)Nc1ccc2c(c1)C(NC(=S)Nc1ccc(C#N)cc1)CC(C)(C)O2 (racemic) | 93.8 | 27.8
6.5 | CC(C)(C)OC(=O)Nc1ccc2c(c1)C(NC(=O)Nc1ccc(C#N)cc1)CC(C)(C)O2 (racemic) | 53.4 | 5.8
> 30 | COC(=O)Nc1ccc2c(c1)C(NC(=O)Nc1ccc(Cl)cc1)CC(C)(C)O2 (racemic) | 92.7 | 53.7
16.9 | COC(=O)Nc1ccc2c(c1)C(NC(=O)Nc1cccc(C#N)c1)CC(C)(C)O2 (racemic) | 88.3 | 9.4
12.3 | CCOC(=O)Nc1ccc2c(c1)C(NC(=S)Nc1cccc(C#N)c1)CC(C)(C)O2 (racemic) | 77.6 | 14.8
24.4 | COC(=O)Nc1ccc2c(c1)C(NC(=S)Nc1ccc(Cl)cc1)CC(C)(C)O2 (racemic) | 84.9 | 22.8
22.7 | CCOC(=O)Nc1ccc2c(c1)C(NC(=S)Nc1cccc(Cl)c1)CC(C)(C)O2 (racemic) | 73.7 | 21.5

Second part, the compound before the results:

SMILES | EC50 [1] [µM] | residual insulin secretion at 1 µM [2] [%] | residual insulin secretion at 10 µM [3] [%]
COC(=O)Nc1ccc2c(c1)C(NC(=O)Nc1cccc(Cl)c1)CC(C)(C)O2 (racemic) | > 30 | 92 | 35.7
CCOC(=O)Nc1ccc2c(c1)C(NC(=S)Nc1ccc(C#N)cc1)CC(C)(C)O2 (racemic) | 19.4 | 80.2 | 10.2
CC(C)OC(=O)Nc1ccc2c(c1)C(NC(=S)Nc1cccc(C#N)c1)CC(C)(C)O2 (racemic) | 5.6 | 79.3 | 14.2
CC(C)(C)OC(=O)Nc1ccc2c(c1)C(NC(=O)Nc1cccc(Cl)c1)CC(C)(C)O2 (racemic) | 18.7 | 86.4 | 11
CC(C)OC(=O)Nc1ccc2c(c1)C(NC(=O)Nc1ccc(Cl)cc1)CC(C)(C)O2 (racemic) | 46.2 | 92.3 | 48.7
CCOC(=O)Nc1ccc2c(c1)C(NC(=O)Nc1ccc(C#N)cc1)CC(C)(C)O2 (racemic) | > 30 | 79.5 | 17.4
CCOC(=O)Nc1ccc2c(c1)C(NC(=O)Nc1cccc(Cl)c1)CC(C)(C)O2 (racemic) | 13.1 | 82.8 | 36.1
COC(=O)Nc1ccc2c(c1)C(NC(=O)Nc1ccc(C#N)cc1)CC(C)(C)O2 (racemic) | > 30 | 89.7 | 36.9
CC1(C)Oc2ccc(C#N)cc2C(N2CCCC2=O)C1O (racemic) [CROMAKALIM] | – | 95.3 | 94.4
CC(C)OC(=O)Nc1ccc2c(c1)C(NC(=O)Nc1cccc(Cl)c1)CC(C)(C)O2 (racemic) | 12.6 | 92 | 23.7
COC(=O)Nc1ccc2c(c1)C(NC(=S)Nc1cccc(Cl)c1)CC(C)(C)O2 (racemic) | 15.4 | 84.2 | 26.1
CCOC(=O)Nc1ccc2c(c1)C(NC(=S)Nc1ccc(Cl)cc1)CC(C)(C)O2 (racemic) | 8.9 | 78.4 | 22
CC(C)OC(=O)Nc1ccc2c(c1)C(NC(=O)Nc1ccc(C#N)cc1)CC(C)(C)O2 (racemic) | 17.7 | 80.7 | 14.1
CC(C)OC(=O)Nc1ccc2c(c1)C(NC(=S)Nc1ccc(C#N)cc1)CC(C)(C)O2 (stereo not given) | 7.2 | 86 | 14.8
CC(C)OC(=O)Nc1ccc2c(c1)C(NC(=O)Nc1cccc(C#N)c1)CC(C)(C)O2 (racemic) | 12.1 | 50.5 | 12.7
CCOC(=O)Nc1ccc2c(c1)C(NC(=O)Nc1cccc(C#N)c1)CC(C)(C)O2 (racemic) | 14.2 | 81 | 5.9
CC(C)(C)OC(=O)Nc1ccc2c(c1)C(NC(=O)Nc1ccc(Cl)cc1)CC(C)(C)O2 (racemic) | 9.4 | 86.1 | 36.4
CC1=Nc2ccc(Cl)cc2S(=O)(=O)N1 [DIAZOXIDE] | – | 91 | 80.8
